Results from ChEMBL document CHEMBL2380291, “Synthesis, 18F-radiolabeling, and in vivo biodistribution studies of N-fluorohydroxybutyl isatin sulfonamides using positron emission tomography” (J Med Chem, 2013).
Activity calls are given as the source filed them. The rule behind the calls is not given here.

Tests used:
[1] = molecular target: T1, Caspase-7 (Homo sapiens, UniProt P55210); assay: Inhibition of human recombinant caspase-7 assessed as Ac-DEVD-AMC conversion to 7-amino-4-methylcoumarin incubated for 10 mins prior to substrate addition measured after 10 mins by spectrophotometric analysis
T1 sequence (P55210 whole entry): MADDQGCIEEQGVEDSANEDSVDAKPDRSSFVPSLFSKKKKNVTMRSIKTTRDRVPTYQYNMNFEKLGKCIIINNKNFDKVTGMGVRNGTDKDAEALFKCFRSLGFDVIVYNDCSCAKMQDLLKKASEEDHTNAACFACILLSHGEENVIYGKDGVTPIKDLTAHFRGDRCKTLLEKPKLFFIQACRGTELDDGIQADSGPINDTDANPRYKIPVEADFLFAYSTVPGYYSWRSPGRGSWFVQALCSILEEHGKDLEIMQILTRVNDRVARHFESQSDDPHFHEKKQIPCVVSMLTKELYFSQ
Summary of the method: (§1)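 Recombinant caspase diluted to 0.5 unit per assay (500 pmol substrate converted in 60 min), preincubated 10 min at 37 °C in reaction buffer with inhibitor in DMSO at single final concentrations spanning 5 pM to 500 μM. Peptide substrate then added (final 10 μM) and reacted 10 min. IC50 obtained by nonlinear regression.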

[2] = molecular target: T2, Caspase-6 (Homo sapiens) (UniProt P55212); assay: Inhibition of human recombinant caspase-6 assessed as Ac-VEID-AMC conversion to 7-amino-4-methylcoumarin incubated for 10 mins prior to substrate addition measured after 10 mins by spectrophotometric analysis; summary of the method: as §1
T2 sequence (whole entry): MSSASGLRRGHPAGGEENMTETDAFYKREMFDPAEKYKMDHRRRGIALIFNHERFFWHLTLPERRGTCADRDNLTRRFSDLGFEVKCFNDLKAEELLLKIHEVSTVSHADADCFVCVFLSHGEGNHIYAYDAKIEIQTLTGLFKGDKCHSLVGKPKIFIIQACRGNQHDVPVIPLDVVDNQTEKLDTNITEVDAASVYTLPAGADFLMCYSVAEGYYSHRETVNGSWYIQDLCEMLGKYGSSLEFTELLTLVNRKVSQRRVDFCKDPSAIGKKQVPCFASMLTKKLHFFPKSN

[3] = molecular target: T3, Caspase-3 (Homo sapiens, UniProt P42574); assay: Inhibition of human recombinant caspase-3 assessed as Ac-DEVD-AMC conversion to 7-amino-4-methylcoumarin incubated for 10 mins prior to substrate addition measured after 10 mins by spectrophotometric analysis; summary of the method: as §1
T3 sequence (P42574 whole entry): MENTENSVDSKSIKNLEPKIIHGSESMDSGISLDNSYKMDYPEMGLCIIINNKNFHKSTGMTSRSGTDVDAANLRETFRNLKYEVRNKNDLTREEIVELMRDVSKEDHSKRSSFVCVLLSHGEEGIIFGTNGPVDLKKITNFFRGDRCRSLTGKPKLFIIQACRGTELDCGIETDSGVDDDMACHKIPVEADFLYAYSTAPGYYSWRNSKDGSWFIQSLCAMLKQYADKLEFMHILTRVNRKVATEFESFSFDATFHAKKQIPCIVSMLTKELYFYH

[4] = molecular target: T4, Caspase-1 (Homo sapiens) (UniProt P29466); assay: Inhibition of human recombinant caspase-1 assessed as Ac-YVAD-AMC conversion to 7-amino-4-methylcoumarin incubated for 10 mins prior to substrate addition measured after 10 mins by spectrophotometric analysis; summary of the method: as §1
T4 sequence (whole entry): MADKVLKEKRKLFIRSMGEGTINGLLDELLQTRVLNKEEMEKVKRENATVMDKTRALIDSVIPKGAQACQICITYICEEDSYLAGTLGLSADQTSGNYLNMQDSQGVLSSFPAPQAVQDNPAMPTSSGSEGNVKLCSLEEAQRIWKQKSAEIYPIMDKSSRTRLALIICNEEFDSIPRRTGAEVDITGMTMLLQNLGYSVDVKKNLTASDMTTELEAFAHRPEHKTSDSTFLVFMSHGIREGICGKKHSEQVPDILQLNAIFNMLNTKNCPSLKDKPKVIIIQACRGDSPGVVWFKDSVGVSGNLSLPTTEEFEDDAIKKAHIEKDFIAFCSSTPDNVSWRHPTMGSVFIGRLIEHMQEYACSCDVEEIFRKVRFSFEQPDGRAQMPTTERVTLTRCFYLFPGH

[5] = system: Blood; assay: Biodistribution in mouse blood at 9.8 MBq, iv up to 30 mins by PET/CT analysis; type: ADME, organism-based; conditions: in vivo, 0.5 h
Summary of the method: (§2)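 Wild-type mice given tracer by tail vein injection through a pump-driven saline flush (300 μL/min) while PET list-mode acquisition started. CT-defined 3D volumes of interest over organs transferred to coregistered PET data. Uptake expressed as percentage injected dose: counts per mL in VOI divided by total counts in mouse, times 100% ID/mL.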

[6] = system: Mus musculus; assay: Biodistribution in mouse urinary bladder at 9.8 MBq, iv after 6 to 96 mins by PET/CT analysis; type: ADME, organism-based; conditions: in vivo; summary of the method: as §2
[7] = system: Mus musculus; assay: Biodistribution in mouse gall bladder at 9.8 MBq, iv after 6 to 96 mins by PET/CT analysis; type: ADME, organism-based; conditions: in vivo; summary of the method: as §2
[8] = system: Intestine; assay: Biodistribution in mouse intestine at 9.8 MBq, iv after 6 to 96 mins by PET/CT analysis; type: ADME, organism-based; conditions: in vivo; summary of the method: as §2
[9] = system: Kidney; assay: Biodistribution in mouse kidney at 9.8 MBq, iv after 6 mins by PET/CT analysis; type: ADME, organism-based; conditions: in vivo, 0.1 h; summary of the method: as §2
[10] = system: Liver; assay: Biodistribution in mouse liver at 9.8 MBq, iv after 6 mins by PET/CT analysis; type: ADME, organism-based; conditions: in vivo, 0.1 h; summary of the method: as §2
[11] = system: Lung; assay: Biodistribution in mouse lung at 9.8 MBq, iv after 36 seconds by PET/CT analysis; type: ADME, organism-based; conditions: in vivo, 0.01 h; summary of the method: as §2
[12] = system: Heart; assay: Biodistribution in mouse heart at 9.8 MBq, iv after 36 seconds by PET/CT analysis; type: ADME, organism-based; conditions: in vivo, 0.01 h; summary of the method: as §2

| SMILES | IC50 [1] | inhibition [2] | IC50 [3] | inhibition [4] | Drug uptake [5] | Drug uptake [6] | Drug uptake [7] | Drug uptake [8] | Drug uptake [9] | Drug uptake [10] | Drug uptake [11] | Drug uptake [12] |
| --- | --- | --- | --- | --- | --- | --- | --- | --- | --- | --- | --- | --- |
| COC[C@@H]1CCCN1S(=O)(=O)c1ccc2c(c1)C(=O)C(=O)N2CC[C@H](O)CF | 27 nM | Active | 23.3 nM | Active | – | – | – | – | – | – | – | – |
| COC[C@@H]1CCCN1S(=O)(=O)c1ccc2c(c1)C(=O)C(=O)N2CC[C@H](O)CO | 103 nM | Active | 106 nM | Active | – | – | – | – | – | – | – | – |
| COC[C@@H]1CCCN1S(=O)(=O)c1ccc2c(c1)C(=O)C(=O)N2CC[C@@H](O)CO | 128 nM | Active | 187 nM | Active | – | – | – | – | – | – | – | – |
| COC[C@@H]1CCCN1S(=O)(=O)c1ccc2c(c1)C(=O)C(=O)N2CC[C@H](F)CO | 0.951 nM | Active | 11.8 nM | Active | – | – | – | – | – | – | – | – |

Other lines, results leading:

| IC50 [1] | inhibition [2] | IC50 [3] | inhibition [4] | Drug uptake [5] | Drug uptake [6] | Drug uptake [7] | Drug uptake [8] | Drug uptake [9] | Drug uptake [10] | Drug uptake [11] | Drug uptake [12] | SMILES |
| --- | --- | --- | --- | --- | --- | --- | --- | --- | --- | --- | --- | --- |
| – | – | – | – | Active | Active | Active | Active | 5.2 %ID/ml | 12 %ID/ml | 3 %ID/ml | 3.6 %ID/ml | COC[C@@H]1CCCN1S(=O)(=O)c1ccc2c(c1)C(=O)C(=O)N2CC[C@@H](O)C[18F] |
| 71 nM | Active | 56 nM | Active | – | – | – | – | – | – | – | – | COC[C@@H]1CCCN1S(=O)(=O)c1ccc2c(c1)C(=O)C(=O)N2CC[C@@H](F)CO |
| 296 nM | Active | 25.9 nM | Active | – | – | – | – | – | – | – | – | COC[C@@H]1CCCN1S(=O)(=O)c1ccc2c(c1)C(=O)C(=O)N2CC[C@@H](O)CF |
